Screens: PubChem, several laboratories
G6PDH CS = inhibits Leuconostoc G6PDH, flagging false hits in G6PDH-based assays; inhibition, % at 5 µM; Purified L. mesenteroides G6PDH, diaphorase/resazurin coupled fluorescence, 45 min; 200,000 compounds, 0.12% hits; AID 1020
Diaphorase inh = diaphorase inhibition or chemical oxidation counter-screen; diaphorase resazurin-to-resorufin fluorescence, NADH, 16 min; bacterial (C. kluyveri) enzyme, not human; inhibition, % at 20 µM; 190,000 compounds, 0.69% hits; AID 1217;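 active means primary screen inhibition at 20 µM above a set limit, cut at about 50% in these data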;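 further: plate controls were DMSO with full reaction for no effect and wells lacking NADH for full effect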
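controls = No-NADH positive control and DMSO neutral control | system = Clostridium kluyveri diaphorase enzyme | timing = reaction incubation of 16 min at room temperature | signal = resorufin fluorescence 544/590 nm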
Diaphorase act = diaphorase activation or chemical reduction counter-screen; 190,000 compounds, 0.005% hits; activation factor at 20 µM; Diaphorase/resazurin coupled assay, resorufin fluorescence, 16 min; hits give high values; 1 = vehicle wells, 0 = NADH-free wells;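 active means diaphorase activity raised at least twofold by the compound at 20 µM; inactive means activation factor below 2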
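Material: bacterial diaphorase enzyme (C. kluyveri); amount: enzyme 0.07 U/mL final; reagent: NADH substrate 0.114 mM plus resazurin dye 0.1 mM, final; doses: single compound dose of 20 µM, 1% DMSO final; timing: 16 min enzyme reaction, ambient temperature; measured by: fluorescence of resorufin, 544 nm excitation, 590 nm emission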
L major viab = reduces viability of Leishmania major promastigotes; 200,000 compounds, 9% hits; inhibition, % at 10 µM; AID 1063; resazurin fluorescence viability;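 further: promastigotes grown with compound for 44 hours at 28 °C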
WT yeast gro inh = growth inhibition of WT yeast, mitochondrial fusion screen; mitochondrial fusion phenotypic screen, WT strain; inhibition, % at 10 µM; 190,000 compounds, 2.1% hits; AID 1362; in the data active means inhibition above about 58%; tested in S. cerevisiae
Active calls of the source: *; . = not tested or not shown. Rows were chosen to be rich in hits. Some 11% of all compounds tested hit in one or more screens of this group. Unless noted, no stated cut-off is given here; in the data, active means inhibition above about 50%; inactive means the rest.

SMILES	G6PDH CS	Diaphorase inh	Diaphorase act	L major viab	WT yeast gro inh
COc1ccc(C(=O)N/C(=C\c2cn(C)c3ccccc23)C(=O)OCC(C)C)cc1	-19.9	-3.1	1	-6.2	-7.7
O=C(c1ccc(Cl)cc1)C1CCCN(C(=O)/C=C/c2ccccn2)C1 (configuration not stated)	13.2	-1.0	1	9.0	10.1
CC1CCN(c2nc(CN3CCCCC3)nc3scc(-c4ccccc4)c23)CC1	-6.6	6.5	0.9	91.2*	67.7*
C=CCn1c(SCc2nc3ccccc3c(=O)[nH]2)nc2ccccc2c1=O	1.3	5.7	0.9	15.8	-6.8
C=CCNCCCCOc1ccccc1-c1ccccc1	5.0	14.1	0.9	98.0*	11.5
CC1CCN(CCCCOc2ccccc2-c2ccccc2)CC1	-1.5	11.3	0.9	99.1*	42.5
O=C(C1=C(O)/C(=C/c2ccc(O)cc2)CCC1)C(F)(F)F	1.1	15.6	0.8	56.0*	67.1*
O=C(NCc1ccccc1)c1ccc(S(=O)(=O)C(F)F)cc1	2.5	3.3	1	1.7	-3.6
COCCn1c(-c2ccc(OC)cc2)nc2oc3cc(OC)ccc3c(=O)c2c1=O	0.6	13.3	0.9	55.0*	13.0
Cc1cc(NC(=O)CSc2ncnc3sc(C)c(C)c23)no1	-2.2	8.5	0.9	-8.3	-5.3
COc1nccnc1NS(=O)(=O)c1ccc(N/C=C2\CCCCC2=O)cc1	8.4	11.9	0.9	-13.7	-2.8
O=C(CCc1nnc(CCCCc2ccccc2)o1)NCCCc1cccnc1	15.0	.	.	10.0	0.5
CC(C)C(=O)NC(=S)/C=C1/N(C)c2ccccc2C1(C)C	6.0	-2.6	1	11.8	0.2
CC(C)c1ccc(-n2cccc2/C=C2/C(=N)N3C=CSC3=NC2=O)cc1	11.2	-4.4	1	97.9*	87.3*
CN(c1ccccc1)S(=O)(=O)c1ccc(C(=O)NCc2ccccn2)cc1	7.4	-0.9	1	13.2	2.2
CCCCCCc1cc2cc(S(=O)(=O)c3ccc(C)cc3)c(=O)oc2cc1O	18.7	19.3	0.8	-6.9	38.9
CC(C)n1c(NCc2cc(Cl)ccc2O)nc2ccccc21	5.1	18.5	0.8	65.9*	2.9
N#Cc1c(NC(=O)CSc2nc(N)cc(=O)[nH]2)sc2c1CCCC2	16.9	15.1	0.8	-3.4	-1.1
CNC(=O)C1CC(=O)N(CCc2ccc(OC)cc2)C(=Nc2ccc(OC)cc2)S1 (configuration not stated)	6.7	19.8	0.8	28.8	-5.7
CCN1CCCn2c1nc1c2c(=O)n(C)c(=O)n1C	8.7	5.8	0.9	58.7*	-10.8
CCOc1ccc(NC2=NCC(=O)N2Cc2cccs2)cc1	-1.1	-8.2	1.1	-4.0	-1.1
CN1CCCN(S(=O)(=O)c2ccc(Cl)c(Cl)c2)CC1	10.7	0.0	1	82.0*	-7.1
COC(=O)c1cc(=O)n(Cc2ccccc2)c(=NCc2ccccc2)s1	-0.4	-3.6	1	-7.0	-5.6
Clc1ccc(Cn2nnc(-c3ccccc3)n2)cc1	2.7	17.9	0.8	-3.4	32.4
CC(C)Nc1nc(NC(C)C)nc(SCC(N)=O)n1	11.8	-0.2	1	-6.9	-23.0
SMILES	G6PDH CS	Diaphorase inh	Diaphorase act	L major viab	WT yeast gro inh
Clc1ccccc1Cn1c(/C=C/c2ccco2)nc2ccccc21	9.6	23.8	0.8	46.7	78.1*
O=C1OC(C(=O)O)Cc2ccccc21 (configuration not stated)	3.9	12.3	0.9	-3.6	16.2
Cc1cc(/C=N/n2cnnc2)c(C)n1-c1ccc(Cl)cc1	21.3	13.4	0.9	27.6	49.2
COc1ccc(OC)c(S(=O)(=O)Nc2cc(C(=O)O)ccc2N2CC3CC(C2)c2cccc(=O)n2C3)c1 (configuration not stated)	0.8	5.5	0.9	2.9	-4.0
CCOC(=O)c1oc2ccc(S(=O)(=O)n3nc(-c4ccc(C)cc4)cc3N)cc2c1C	-3.3	28.8	0.7	91.2*	-2.4
CCCCCOc1ccc2oc(=O)c3c(c2c1)CCCN3C(=O)CN1CCCC(C(=O)OCC)C1 (configuration not stated)	9.4	7.4	0.9	18.6	80.4*
Cc1ccc2cc(CCNC(=O)C3CCCC3)c(=O)[nH]c2c1	-6.9	11.7	0.9	-5.9	3.5
CCOC(=O)N1CCC(N2Cc3cccc(C(=O)Nc4ccc(F)cc4)c3C2=O)CC1	6.5	-0.8	1	-5.1	7.5
CS(=O)(=O)N(Cc1ccc(C(=O)NCCSc2ccccn2)cc1)c1ccccc1	9.6	26.7	0.7	41.3	-12.5
COc1ccc(C(=O)Cn2c(NCCO)nc3ccccc32)cc1	8.1	2.3	1	0.7	-5.8
CN1C(=O)/C(=C/c2ccccc2OCc2ccc(C(=O)O)cc2)NC1=S	12.7	58.0*	0.4	-13.8	-8.8
CCOC(=O)c1c(NC(=O)c2ccccc2Cl)sc2c1CCc1ccccc1-2	7.4	9.6	0.9	-3.6	5.9
c1ccc(COc2cccc(CNCc3cccs3)c2)cc1	8.0	5.3	0.9	98.3*	-6.1
Cc1cc(O)ccc1N=Cc1c(C(F)(F)F)[nH][nH]c1=O	26.7	26.4	0.7	51.9*	0.7
CN1/C(=C\C=N\NC(=O)c2ccc(O)cc2)C(C)(C)c2ccccc21	15.1	16.5	0.8	85.6*	-1.1
COc1ccc2c(c1)c1nnc(SCC(=O)N3CCCCC3C)nc1n2C (configuration not stated)	1.9	20.5	0.8	85.0*	17.3
COc1ccc(-n2c3c(cc(C(=O)NCc4ccco4)c2=O)C(=O)CC(C)(C)C3)cc1	7.6	15.1	0.8	54.5*	3.7
COc1ccc(C(CC(=O)c2ccc(C)cc2)Nc2ccc([N+](=O)[O-])cc2)cc1 (configuration not stated)	-22.2	17.0	0.8	96.4*	10.5
Clc1ccc(Cn2nnc(-c3ccc(CN4CCOCC4)cc3)n2)cc1	-0.5	11.0	0.9	96.3*	51.4
O=S(=O)(Nc1cccc2ncccc12)c1cccs1	-25.4	29.5	0.7	100.1*	59.2*
CC1CCN(C(=O)CNC(=O)c2cccc(OC(F)F)c2)CC1	11.9	9.1	0.9	-4.9	4.4
CCc1cc(-c2n[nH]c(=S)n2-c2cccc(C)c2)cs1	9.9	13.3	0.9	-11.8	61.3*
Cc1ccc(C)c(NC(=S)NC2CC3CCC(C2)N3Cc2ccco2)c1 (configuration not stated)	10.6	18.8	0.8	42.2	5.2
CCOc1cc(S(=O)(=O)N2CC=C(c3ccc(F)cc3)CC2)c(OCC)cc1-n1cnnn1	6.1	10.2	0.9	61.7*	12.1
CCCc1cc(=O)[nH]c(SCC(=O)c2cc(C)n(CC(F)(F)F)c2C)n1	1.5	16.3	0.8	7.0	-19.6
NC(=O)C1CC(O)CN1c1nc(CN2CCOCC2)nc2scc(-c3ccccc3)c12 (configuration not stated)	0.8	22.8	0.8	-2.0	-15.5
Cc1nc2ccc(C(=O)NCc3ccc4c(c3)OCO4)cc2s1	10.2	10.9	0.9	-3.8	64.2*
